Results reported in ChEMBL document CHEMBL1641445, “Synthesis, antiprotozoal, antimicrobial, β-hematin inhibition, cytotoxicity and methemoglobin (MetHb) formation activities of bis(8-aminoquinolines)” (Bioorg Med Chem, 2011).
Active and inactive are the calls of the source. No cut-off for these calls is given here.

Columns and labels:
[1] = test system: Leishmania donovani; assay: Antileishmanial activity against promastigotes of Leishmania donovani by alamar blue assay; type: functional, organism-based
[2] = test system: Plasmodium falciparum; assay: Antimalarial activity against chloroquine-resistant Plasmodium falciparum W2 by LDH assay; type: functional, organism-based; conditions: Plasmodium falciparum, W2; read-out: IC50
Outline: (§1)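 Antiplasmodial activity was measured in vitro against P. falciparum blood-stage cultures. Read-out was parasite lactate dehydrogenase (LDH) activity, with IC50 values expressed in µg/mL. The same protocol was used for the D6 and W2 strains.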

[3] = Hematotoxicity against RBC assessed as formation of methemoglobin at 20 ug/ml relative to control; type: cell-based; conditions: erythrocyte
Outline: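 Metabolism-linked methemoglobin toxicity in vitro. Percent MetHb formation was determined at 20 µg/mL of compound relative to vehicle control.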

[4] = test system: Plasmodium falciparum; assay: Antimalarial activity against chloroquine-sensitive Plasmodium falciparum D6 by LDH assay; type: functional, organism-based; outline: as §1
[5] = test system: Vero; assay: Cytotoxicity against african green monkey Vero cells up to 10 ug/ml by neutral red assay; type: cell-based; conditions: chlorocebus sabaeus
Outline: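 Vero (monkey kidney) cells were exposed up to a highest concentration of 10 µg/mL. Viability was read by neutral red uptake.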

[6] = test system: Plasmodium berghei; assay: Antimalarial activity against Plasmodium berghei infected in mouse assessed as complete elimination of malaria parasites from animals at 100 mg/kg, po qd for 4 days measured up to 60 days; type: functional, organism-based; set-up: dose 100 mg/kg
Outline: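 Rodent P. berghei (sensitive strain) blood-schizontocidal model, 6 mice per group. Compounds were given orally once daily for 4 days at 10, 25, 50 or 100 mg/kg/day. Cure meant complete parasite elimination with survival to day D+60.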

[7] = Inhibition of beta-hematin formation; type: functional
[8] = test system: Staphylococcus aureus; assay: Antibacterial activity against methicillin-resistant Staphylococcus aureus ATCC 43300 by CLSI method; type: functional, organism-based
Outline: (§2)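 Broth dilution method (NCCLS M7-A5). […] MIC is the lowest concentration allowing no detectable growth. MBC is the lowest concentration killing the organism. Highest test concentration was 20 µg/mL.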

[9] = test system: Mycobacterium intracellulare; assay: Antibacterial activity against Mycobacterium intracellular ATCC 23068 at 20 ug/ml by CLSI method; type: functional, organism-based
[10] = test system: Staphylococcus aureus; assay: Antibacterial activity against methicillin-resistant Staphylococcus aureus ATCC 43300 at 20 ug/ml by CLSI method; type: functional, organism-based; outline: as §2
[11] = test system: Mycobacterium intracellulare; assay: Antibacterial activity against Mycobacterium intracellular ATCC 23068 by CLSI method; type: functional, organism-based
[12] = test system: Nakaseomyces glabratus; assay: Antifungal activity against Candida glabrata at 20 ug/ml; type: functional, organism-based
[13] = test system: Aspergillus fumigatus; assay: Antifungal activity against Aspergillus fumigatus ATCC 90906 at 20 ug/ml; type: functional, organism-based
[14] = test system: Cryptococcus neoformans; assay: Antifungal activity against Cryptococcus neoformans ATCC 90113; type: functional, organism-based
[15] = test system: Pichia kudriavzevii; assay: Antifungal activity against Candida krusei at 20 ug/ml; type: functional, organism-based
[16] = test system: Candida albicans; assay: Antifungal activity against Candida albicans ATCC 90028 at 20 ug/ml; type: functional, organism-based
[17] = Plasmodium falciparum, D6, read-out: IC50
[18] = Leishmania donovani, read-out: IC50

| SMILES | IC50 [2] | Methemoglobin formation [3] | IC50 [4, 17] | Activity [5] | Activity [6] | IC50 [7] | IC90 ([1]; Leishmania donovani) | IC50 [1, 18] | IC50 [8] | MIC [8] | MBC [9] | MIC [9] | MBC [10] | IC50 [9] | Activity [12] | Activity [13] | Activity [15] | MFC [16] | MIC [16] | further results |
| --- | --- | --- | --- | --- | --- | --- | --- | --- | --- | --- | --- | --- | --- | --- | --- | --- | --- | --- | --- | --- |
| COc1cc(NC(C)CCCNC(=O)NCCCC(C)Nc2cc(OC)cc3cccnc23)c2ncccc2c1.Cl.Cl (stereo not given) | 4.76 µg/mL | 9.8% | 4.76 µg/mL | Non-toxic | inactive | > 1000 µM | – | – | – | – | – | – | – | – | – | – | – | – | – | IC50 [1]: Not Active; IC90 [1]: inactive |
| COc1cc(NC(C)CCCNCC(=O)NCCCC(C)Nc2cc(OC)cc3ccc(C(C)(C)C)nc23)c2nc(C(C)(C)C)ccc2c1.Cl.Cl (stereo not given) | 1.3 µg/mL | 1.1% | 1.5 µg/mL | Non-toxic | – | 75 µM | 7.8 µg/mL | 2.9 µg/mL | 15 µg/mL | 20 µg/mL | inactive | inactive | inactive | – | – | – | – | – | – | IC50 [11]: 15 µg/mL |
| COc1cc(NC(C)CCCNC(=O)C[C@@H](N)C(=O)NCCCC(C)Nc2cc(OC)cc3cccnc23)c2ncccc2c1.Cl (stereo not given in full) | – | 7.25% | 3.3 µg/mL | Non-toxic | – | 120 µM | 31 µg/mL | 11.5 µg/mL | 15 µg/mL | – | inactive | – | inactive | – | – | – | – | – | – | MIC [10]: inactive; IC50 [11]: 15 µg/mL; MIC [11]: 20 µg/mL |
| COc1cc(NC(C)CCCNC(=O)NC(=O)NCCCC(C)Nc2cc(OC)cc3cccnc23)c2ncccc2c1.Cl.Cl (stereo not given) | 3.4 µg/mL | 2.25% | 4.76 µg/mL | Non-toxic | inactive | 155 µM | – | – | – | – | – | – | – | – | – | – | – | – | – | IC50 [1]: Not Active; IC90 [1]: inactive |
| CCCCCOc1c(OC)cc(NC(C)CCCNC(=O)NCCCC(C)Nc2cc(OC)c(OCCCCC)c3c(CC)ccnc23)c2nccc(CC)c12.Cl.Cl (stereo not given) | 1.3 µg/mL | 4.7% | 1.7 µg/mL | Non-toxic | – | 80 µM | 7 µg/mL | 3.5 µg/mL | 8.5 µg/mL | 20 µg/mL | inactive | inactive | inactive | Not Active | – | – | – | – | – | – |
| COc1cc(NC(C)CCCNC(=O)C[C@H](N)C(=O)NCCCC(C)Nc2cc(OC)cc3ccc(C(C)(C)C)nc23)c2nc(C(C)(C)C)ccc2c1.Cl (stereo not given in full) | – | 1.55% | – | Non-toxic | inactive | 140 µM | 33 µg/mL | 15 µg/mL | 6.5 µg/mL | – | inactive | inactive | – | Not Active | inactive | inactive | inactive | inactive | inactive | MBC [8]: 20 µg/mL; IC50 [4]: Not Active; IC50 [14]: 10 µg/mL; MFC [14]: 20 µg/mL; MIC [14]: 20 µg/mL; IC50 [16]: Not Active |
| COc1cc(NC(C)CCCNC(=O)N[C@H](CCCCN)C(=O)NCCCC(C)Nc2cc(OC)cc3cccnc23)c2ncccc2c1.Cl (stereo not given in full) | – | 2.8% | – | Non-toxic | – | 162 µM | 36 µg/mL | 18.5 µg/mL | 10 µg/mL | 20 µg/mL | inactive | inactive | inactive | Not Active | inactive | inactive | inactive | inactive | inactive | IC50 [14]: 10 µg/mL; MFC [14]: 20 µg/mL; MIC [14]: 20 µg/mL; IC50 [16]: Not Active |
| COc1cc(NC(C)CCCNC(=O)NC(CCCN)C(=O)NCCCC(C)Nc2cc(OC)cc3cccnc23)c2ncccc2c1 (single isomer, unassigned; 37) | – | – | – | – | inactive | – | – | – | – | – | – | – | – | – | inactive | inactive | inactive | inactive | inactive | – |
| COc1cc(NC(C)CCCNC(=O)CC[C@H](N)C(=O)NCCCC(C)Nc2cc(OC)cc3ccc(C(C)(C)C)nc23)c2nc(C(C)(C)C)ccc2c1.Cl (stereo not given in full) | 2.3 µg/mL | 3.3% | 4.7 µg/mL | Non-toxic | inactive | > 1000 µM | 10.7 µg/mL | 3.9 µg/mL | 8.5 µg/mL | 20 µg/mL | inactive | inactive | – | Not Active | – | – | – | – | – | MBC [8]: 20 µg/mL |
| COc1cc(NC(C)CCCNC(=O)NCCCC(C)Nc2cc(OC)cc3ccc(C(C)(C)C)nc23)c2nc(C(C)(C)C)ccc2c1.Cl.Cl (stereo not given) | – | 1% | 3 µg/mL | Non-toxic | inactive | > 1000 µM | – | – | – | – | – | – | – | – | – | – | – | – | – | IC50 [1]: Not Active; IC90 [1]: inactive |
| COc1cc(NC(C)CCCNC(=O)NC(CCCNC(=N)N)C(=O)NCCCC(C)Nc2cc(OC)cc3cccnc23)c2ncccc2c1.Cl (single isomer, unassigned; 36) | – | 3.1% | – | Non-toxic | – | 90 µM | 7.2 µg/mL | – | 15 µg/mL | 20 µg/mL | – | – | – | – | – | – | – | – | – | IC50 [14]: 6.5 µg/mL; MFC [14]: 10 µg/mL; MIC [14]: 10 µg/mL; IC50 [11]: 15 µg/mL; MBC [11]: 20 µg/mL; MIC [11]: 20 µg/mL; IC50 [16]: Not Active |
| COc1cc(NC(C)CCCNC(=O)NC(CCCNC(=N)N)C(=O)NCCCC(C)Nc2cc(OC)cc3cccnc23)c2ncccc2c1 (single isomer, unassigned; 39) | – | – | – | – | – | – | – | – | – | – | inactive | inactive | – | – | inactive | inactive | inactive | inactive | inactive | – |
| COc1cc(NC(C)CCCNC(=O)NC(CCCN)C(=O)NCCCC(C)Nc2cc(OC)cc3cccnc23)c2ncccc2c1 (single isomer, unassigned; 40) | – | – | – | – | – | – | – | – | – | – | inactive | inactive | inactive | – | inactive | inactive | inactive | inactive | inactive | – |
